Fewer inactive variants are shown than the library holds.
B1: tRNA (parent)
chain: GUUCCGUUGGCGUAAUGGUAACGCGUCUCCCUCCUAAGGAGAAGACUGCGGGUUCGAGUCCCGUACGGAACG

Variants of: B1
Assay: yeast fitness relative to wild type (ratio to wild type); higher = fitter; tRNA-Arg(CCU), competitive growth, 37 C, YPD
In short: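 A pool of Saccharomyces cerevisiae strains, each with a tRNA-Arg(CCU) gene variant at the native genomic locus, was competed in YPD at 37°C for 24 hours across six parallel replicates. The variants had been chemically synthesised at a 3% per-site mutation rate over 69 sites, and gene amplicons before and after competition were read by 100-nucleotide paired-end sequencing. Darwinian fitness relative to wild type rested on changes in genotype frequencies. Genotypes required ≥ 100 starting reads, and estimates < 0.5 were set to 0.5.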

Variant	yeast fitness
C22U C30G G50A	≤ 0.5
U3A U19A C33A C49U G52A	≤ 0.5
U16C C22U A37U C49A C62U	0.6
C29G A37C A42U A57G G67A	≤ 0.5
G6U A40G C49A C61G	≤ 0.5
C24U U47A U64C C66U	≤ 0.5
A36G U59C C61A C62U	≤ 0.5
C4A U13A G63A	≤ 0.5
G10A G17C A69U	≤ 0.5
C31A C34U	0.555
C5U C22G C27U	0.612
C34U G51C G58C	≤ 0.5
A36U G44A	0.578
C27U A45C U64G	0.584
A15C C46U C60U A65C	≤ 0.5
A43U G63A	0.895
G6A C11U C22G	0.555
G6A A37U C62U	≤ 0.5
C5G U13C U35C	≤ 0.5
C29U A57C	0.611
U54G U59C A69U	≤ 0.5
C11G A14C A15C A40C A70C	≤ 0.5
U32C A40G C49G	0.514
C24U C29G C62G	≤ 0.5

Variant	yeast fitness
C5G A20C G48A	≤ 0.5
U7A U35C A42G C60U	0.561
G25C C29A A65U	0.558
C4A C29U G67A	≤ 0.5
U28A C29G C33U C34G A42U G58A	≤ 0.5
G10A G58C A65U	≤ 0.5
U8G A40U G52A A69U	≤ 0.5
G6A A21C U47A C61A A70C	≤ 0.5
U2G U8A G23A U26G A43G	0.576
G10C A14U C66U	≤ 0.5
U2A A21G C27U	0.693
C24A A45G G50A	≤ 0.5
G12C A20U C30U C49U C55U C66U	0.559
A21G C34G C55G	≤ 0.5
C24U A45C G67A A70U	≤ 0.5
C11G C24U C62U G68C	≤ 0.5
A21G G44C G63C	≤ 0.5
G6C G52A C55G	≤ 0.5
C4G C30A A42C	≤ 0.5
C5A A14G C22G A37U	0.683
U13C A65G	0.956
U8C A45U C49U	0.714
C5G C24G C49U G58A G63A	≤ 0.5
A37G G44A U64G	≤ 0.5

Variant	yeast fitness
U3A C46A G67U	0.603
G17A C62A	0.558
A37C A42G	0.777
C4U A45C C60G	0.671
U28A C30U A69C	0.57
G9A U13G A36G	0.574
U26G C27G A57C	0.558
C29G A65U A70G	0.506
C27U G39C G52A G56A	0.559
G6C G44C A65G A70C	≤ 0.5
U16C G48C A57C	≤ 0.5
C5U A14C C29U C46A	≤ 0.5
G9C A20C C27U G39A G56A G58C	≤ 0.5
G18A C24A C31A	≤ 0.5
A43C G68C	0.72
C4G C11A U19C G23C U47C A70U	≤ 0.5
A40G C62A	0.641
U32C G48C C49U	0.635
C24A G67U	0.669
U32A A37C	0.771
A15G A42C	0.863
U28C A45C G50A C62U	≤ 0.5
U32A A42G C55U	≤ 0.5
C31U C33U C34G A40C A69C	≤ 0.5

Variant	yeast fitness
U2A G23A C29G	0.666
C49U G51C A69C	≤ 0.5
C4U C11U G44C	0.702
C5U C22A C29U G51C	≤ 0.5
C5G C30A	0.736
C4G G17A C34A A43G G68A	≤ 0.5
C27G A57U C62U	0.62
C29U A43U A70C	1.01
G12C C30U C66A	≤ 0.5
U13C C31U G50C	≤ 0.5
G41A A43G	0.81
C55U C66U	0.667
G38A U59G A69G	≤ 0.5
C49U G51A A69U	0.573
G9A U19C A43U	0.713
G9A C46G	0.993
U7C A45C G50A C62U	0.547
C5G C24U A43U C55U G68C	≤ 0.5
U16C G18A C24G A45U	≤ 0.5
G39C C55G U59A G63A	≤ 0.5
C24U C34U U35G	≤ 0.5
A57G A65G A69C	0.7
C4U C24A	0.574
C5U A20C U53A	0.544

Variant	yeast fitness
C4A A40G A65G	0.533
G12C C24U C55U G68C	0.55
G56C C62G G68C	0.56
G25A C34U A43U	≤ 0.5
G10A U19A C46A	0.542
U16A C34A U64C	0.513
G23A U53G	≤ 0.5
U59A G67A	0.799
U13A A20G	0.888
U7G A15U C62U C66A	≤ 0.5
U3A U26C U53C	≤ 0.5
C11U A70G	0.978
C5G A70U	0.812
C60A C61U G63C C66U	≤ 0.5
C5G A21U C29A U64C	≤ 0.5
C27G A43G C60A	≤ 0.5
U8A C29U C33U U53A U59G	≤ 0.5
A15G G41C A43C G67A	0.535
C24A A45G C61U	≤ 0.5
G12A A70U	0.99
C5G A14C G23C C33U G38A G58C A70G	≤ 0.5
G12A C55A	0.6
C22U G68C	0.717
U35G G52A	≤ 0.5

Variant	yeast fitness
U7C C24A	0.623
C29G U64G	0.635
C34G U47G	0.561
C5G G12A U28A A65G	0.703
G10C U19A C29G C34U	≤ 0.5
C22U A43U	0.788
U2G C27U A36G C62A	≤ 0.5
A20U U35C G44C	0.592
U3A A15C U16A U35A G52C C55A	≤ 0.5
C4U A42G C49U	0.704
C31G G51A A57G G68C	≤ 0.5
C22U G25A A65U	0.687
A15U G41C	0.784
G6A G44C A69U	0.586
A15C A21U G23A	≤ 0.5
C4A G12A C31U U59A G63A	≤ 0.5
G9C U16C C30U	0.506
A36U G52C	0.53
U7A C31U A40U	≤ 0.5
U19G C24G U28C	0.681
G25A U53C	0.819
C11U G23A	0.952
G44C C61A	0.583
U13A C46G G63C C66A	≤ 0.5

Variant	yeast fitness
C4U G44U	0.757
G9A A14C G38C G68A	≤ 0.5
C11U U13C U28C A42U C55A G56A	≤ 0.5
C34U A40C G68C	≤ 0.5
C4U C5G A45G	0.634
G17U C29G	0.544
C5G A14C U28A C31A A45U C49A C66U	≤ 0.5
A14U A36G U53A	≤ 0.5
G23A A36G C55G G63A A69U	≤ 0.5
C5A U19G C31G U53A	0.775
U2G C11G G12C C49U	≤ 0.5
A40C A42U U53C C61G	≤ 0.5
A21U A42G C49U	≤ 0.5
G6A G23A C24G G44A	≤ 0.5
U16C U35C A57C	0.532
G6C U8C C60A C62U	≤ 0.5
C5U G44C C61U	0.702
G6A G12A C22U A42C	≤ 0.5
U2C U35A C60A	≤ 0.5
G25C C34G	0.551
U16A C33G C49A	0.537
G6A C24U G67A	0.72
A36G A45C C66U	0.787

Reference: the RNAGym collection of RNA variant scans (doi:10.1126/science.aae0568)
